TRAIL sens C8: caspase-8 TRAIL sensitization | NB7+C8 cells + TRAIL, ATPlite viability luminescence | inhibition (viability loss, TRAIL sensitization), % at 10 µM | 360,000 compounds, 1% hits;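 active means compounds causing at least 50% loss of cell viability in the single-dose screen, relative to plate controls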
PPC-1+TRAIL kill: kills PPC-1 cancer cells in the presence of TRAIL. cell killing (% activity), % at 4 µM or 5 µM. PPC-1 cells + TRAIL, ATPLite viability luminescence. 220,000 compounds, 0.41% hits;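 active means cell killing above 50% in the first pass at 4 µM, then a duplicate retest at 5 µM averaging 50% or more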;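 further: plate controls were cells with TRAIL plus DMSO for no effect and medium-only wells lacking cells for full effect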
FLuc inhib CS: Photinus pyralis luciferase inhibition counter-screen | 200,000 compounds, 1.5% hits | inhibition, % at 10 µM | AID 1006 | P08659 | ATPLite firefly luciferase biochemical luminescence, 10 min;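 active means inhibition above about 50% when tested at 10 µM, limit read from the data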
Target sequence (P08659 whole entry, looked up): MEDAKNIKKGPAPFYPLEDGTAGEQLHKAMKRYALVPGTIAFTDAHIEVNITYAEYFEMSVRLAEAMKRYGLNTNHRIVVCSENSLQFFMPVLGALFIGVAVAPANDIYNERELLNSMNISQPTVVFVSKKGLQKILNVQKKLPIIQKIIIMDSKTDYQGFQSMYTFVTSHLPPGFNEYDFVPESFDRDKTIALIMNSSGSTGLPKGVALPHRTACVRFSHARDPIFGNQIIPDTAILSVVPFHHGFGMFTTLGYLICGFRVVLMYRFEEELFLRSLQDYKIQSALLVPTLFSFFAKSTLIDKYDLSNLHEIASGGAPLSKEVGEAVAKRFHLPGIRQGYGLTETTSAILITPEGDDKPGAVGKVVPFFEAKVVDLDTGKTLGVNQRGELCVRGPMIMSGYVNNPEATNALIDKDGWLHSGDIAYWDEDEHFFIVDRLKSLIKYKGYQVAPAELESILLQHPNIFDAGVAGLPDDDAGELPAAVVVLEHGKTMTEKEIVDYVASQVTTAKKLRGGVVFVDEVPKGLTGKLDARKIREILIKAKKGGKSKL
FLuc stim CS: affects firefly luciferase, flagging false hits in luciferase stimulation screens. activation factor at 10 µM. AID 1027. 200,000 tested, under 10 active. ATPlite luciferase biochemical, luminescence, 10 min; 0 = ATP-free wells, 1 = DMSO control. P08659;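 active means luciferase activation factor, scaled between plate controls, of at least 2 with compound at 10 µM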
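Material: luciferase plus luciferin reagent, cell-free. Medium: PBS buffer for ATP. Also added: ATP substrate, dispensed from a 10.24 µM working solution in PBS. Doses: test compounds dosed from 2 mM stocks in 100% DMSO. Incubation: 10 min post-reagent at room temperature. Technique: light output (luminescence). Read-out basis: luminescence gain marking luciferase activators.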
* marks the source's active call; other numbers are inactive results. A selection: hits, their analogues and other compounds. The true share with any hit is near 1.5%.

Results for CC1(C)N=C(N)N=C(N)N1c1ccc(CCCCc2ccccc2)cc1 ?
TRAIL sens C8: 65*

What do the screens show for `CC(=O)Oc1ccc(-c2nc3ccccc3c(=O)o2)cc1`?
TRAIL sens C8: -6

How did O=S1(=O)CCOC[C@H](Cc2ccccc2)N1Cc1cccc(C(F)(F)F)c1 do in these assays?
TRAIL sens C8: 8

How did COCCCNc1ccn2nc(-c3ccccc3)cc2n1 do in these assays?
TRAIL sens C8: 53*

What do the screens show for `Cc1cc(Cl)n2ncc(-c3ccccc3)c2n1`?
TRAIL sens C8: 91*; PPC-1+TRAIL kill: 22

What do the screens show for `CC(C)C[C@@H]1O[C@H](CCc2ccccc2)Cc2[nH]c(=S)[nH]c(=O)c21`?
TRAIL sens C8: 24

Results for C=C1C(=O)OC2C=C(CO)C3OC3C3OC3(C)CC(OC(=O)/C(=C/C)COC(C)=O)C12 (configuration not stated) ?
TRAIL sens C8: 63*

What do the screens show for `COc1ccc2nc(NC(=O)Nc3ccccc3OC)sc2c1`?
TRAIL sens C8: 44

How did COc1cccc(NC(=O)CSc2ncnc3c2oc2ccccc23)c1 do in these assays?
TRAIL sens C8: 23; PPC-1+TRAIL kill: 11; FLuc inhib CS: -1; FLuc stim CS: 1

What do the screens show for `CC(C)CCCCCCCCCCCCC(=O)NCC(=O)NC1C(O)C(O)C(Nc2ncnc3nc[nH]c23)OC1C(O)CO` (configuration not stated)?
TRAIL sens C8: 65*

Results for O=C(C/C=N\OCc1ccc([N+](=O)[O-])cc1)Nc1ccc(Br)cc1 ?
TRAIL sens C8: 3; PPC-1+TRAIL kill: 33; FLuc inhib CS: -7; FLuc stim CS: 1.1

Results for O=C(O)/C=C/c1ccc2ccccc2n1 ?
TRAIL sens C8: 0; PPC-1+TRAIL kill: 20; FLuc inhib CS: -4; FLuc stim CS: 1

How did Cc1cc(-c2nc3cc(F)ccc3s2)ccc1N do in these assays?
TRAIL sens C8: 73*

What do the screens show for `Brc1ccc(-c2nnc(-c3ccc4c(c3)OCO4)o2)o1`?
TRAIL sens C8: 42; PPC-1+TRAIL kill: 38; FLuc inhib CS: 60*; FLuc stim CS: 0.4

What do the screens show for `Nc1ccc(Cl)c(-c2nc3ncccc3o2)c1`?
TRAIL sens C8: -5; PPC-1+TRAIL kill: 10; FLuc inhib CS: 8; FLuc stim CS: 0.9

How did COc1ccc2nc(NC(=O)c3ccc([N+](=O)[O-])o3)sc2c1 do in these assays?
TRAIL sens C8: 54*

How did COc1ccc(Nc2ccc3c(c2)=NC2(CCCCC2)[N+]=3[O-])cc1 do in these assays?
TRAIL sens C8: 37; PPC-1+TRAIL kill: -2; FLuc inhib CS: 9; FLuc stim CS: 0.9

What do the screens show for `COc1ccc(C[C@H](N)C(=O)N[C@H]2[C@@H](O)[C@H](n3cnc4c(N(C)C)ncnc43)O[C@@H]2CO)cc1`?
TRAIL sens C8: 92*

Results for O=C(Cc1ccccc1)Nc1ccc(N2CCCCC2)cc1 ?
TRAIL sens C8: 40; PPC-1+TRAIL kill: 25; FLuc inhib CS: 73*; FLuc stim CS: 0.3

What do the screens show for `Cc1ccc(S(=O)(=O)C[C@@H]2OC[C@H](Cc3ccccc3)N2S(=O)(=O)c2ccc(C)cc2)cc1`?
TRAIL sens C8: -3

What do the screens show for `CCCN(C)C1CN(Cc2cn(Cc3cccc(C(F)(F)F)c3)nn2)S(=O)(=O)C1` (configuration not stated)?
TRAIL sens C8: -7

Results for O=C(Nc1ccc2oc(-c3ccccc3F)nc2c1)c1ccccc1F ?
TRAIL sens C8: 2

Results for COC(=O)C(Cc1ccccc1)P(=O)(c1ccccc1)c1ccccc1 (configuration not stated) ?
TRAIL sens C8: -3; PPC-1+TRAIL kill: 18; FLuc inhib CS: -3; FLuc stim CS: 1

Results for O=C(Cc1ccccc1[N+](=O)[O-])NCc1ccc(Cl)cc1Cl ?
TRAIL sens C8: 27; PPC-1+TRAIL kill: 38; FLuc inhib CS: 59*; FLuc stim CS: 0.4

What do the screens show for `Cc1nn(-c2ccccc2)c(Cl)c1/C=N/Nc1ccc(Cl)c(C(=O)O)c1`?
TRAIL sens C8: 50; PPC-1+TRAIL kill: 52*; FLuc inhib CS: 87*; FLuc stim CS: 0.1

Results for COc1ccc(OCC(=O)Nc2ccc3c(c2)CCC3)cc1 ?
TRAIL sens C8: -3

How did N/C(=N\OC(=O)/C=C/c1ccccc1)c1ccccc1 do in these assays?
TRAIL sens C8: 43; PPC-1+TRAIL kill: -2; FLuc inhib CS: 85*; FLuc stim CS: 0.1

Results for COc1cccc(NC(=O)CSc2nc3c(oc4ccccc43)c(=O)[nH]2)c1 ?
TRAIL sens C8: 21; PPC-1+TRAIL kill: 38; FLuc inhib CS: 60*; FLuc stim CS: 0.4
